From ChEMBL document CHEMBL1125170, “A novel series of selective leukotriene antagonists: exploration and optimization of the acidic region in 1,6-disubstituted indoles and indazoles” (1990)
Values belong to the molecule of their own block, whether it stands above or below them. The source made the active and inactive calls. The calls are words filed in the database; no cut-off is given here.

What was measured:
Cavia porcellus [1] = organism: Cavia porcellus; assay: In vitro antagonism of 8 nM of peptidoleukotriene (LTE4) induced contraction of guinea pig tracheal spirals at 0.01 X E-7M concentration; format: functional, Trachea
Summary of the method: (§1)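 Guinea pig tracheal spirals held at 37 °C in modified Krebs' (mM: NaCl 119, KCl 4.6, CaCl2 1.8, MgCl2 0.5, NaHCO3 24.9, NaH2PO4 1.0, glucose 11.1) plus indomethacin 5 μM, resting tension 2 g, isometric recording. After reproducible 8 nM LTE4 responses, compound added for 10 min, then rechallenged. % inhibition is adjusted for the paired vehicle tissue. At least four spirals, paired t test.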

Cavia porcellus [2] = organism: Cavia porcellus; assay: In vitro antagonism of 8 nM of peptidoleukotriene (LTE4) induced contraction of guinea pig tracheal spirals at 0.033 X E-7M concentration; format: functional, Trachea; summary of the method: as §1
Cavia porcellus [3] = organism: Cavia porcellus; assay: Dissociation constant KB = [antagonist]/(dose ratio -1). KB determined in guinea pig tracheal spirals with LTE4 as agonist.; format: functional, Trachea
Summary of the method: (§2)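 Isolated guinea pig tracheal strips in Krebs' buffer with indomethacin (5 μM), 37 °C, 95% O2/5% CO2, resting tension 2 g. Carbachol (30 μM) sets the maximum. Antagonist incubated 30 min, then cumulative LTE4 concentration–response curves in log increments, one curve per tissue. EC50 by linear regression, paired vehicle controls. KB = [antagonist]/(DR − 1) (Furchgott).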

Cavia porcellus [4] = organism: Cavia porcellus; assay: In vitro antagonism of 8 nM of peptidoleukotriene (LTE4) induced contraction of guinea pig tracheal spirals at 100 X E-7M concentration; Not significant; format: functional, Trachea; summary of the method: as §1
Cavia porcellus [5] = organism: Cavia porcellus; assay: In vitro antagonism of 8 nM of peptidoleukotriene (LTE4) induced contraction of guinea pig tracheal spirals at 3.3 X E-7M concentration; format: functional, Trachea; summary of the method: as §1
Cavia porcellus [6] = assay: In vivo percent protection against aerosolized LTD4 induced dyspnea in guinea pig at 126 umol/kg po (60 minutes post oral dosing); 33/5; format: functional
[7] = target: T1, Cysteinyl leukotriene receptor 1 (Cavia porcellus) (UniProt Q2NNR5); assay: Dissociation constant KB = [antagonist]/(dose ratio -1).KB determined in guinea pig tracheal spirals with LTE4 as agonist; format: functional, tissue-based; details: Trachea; summary of the method: as §2
T1 sequence (whole entry): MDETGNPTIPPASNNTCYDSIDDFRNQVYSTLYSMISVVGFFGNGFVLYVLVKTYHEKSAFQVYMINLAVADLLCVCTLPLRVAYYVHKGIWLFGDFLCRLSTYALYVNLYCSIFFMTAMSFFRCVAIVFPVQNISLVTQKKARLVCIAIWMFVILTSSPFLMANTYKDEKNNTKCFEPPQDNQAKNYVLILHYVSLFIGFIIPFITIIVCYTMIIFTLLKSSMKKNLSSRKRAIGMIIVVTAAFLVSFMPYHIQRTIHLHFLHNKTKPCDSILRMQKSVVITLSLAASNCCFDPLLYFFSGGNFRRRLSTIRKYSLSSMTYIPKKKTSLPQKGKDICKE

Cavia porcellus [8] = organism: Cavia porcellus; assay: In vitro antagonism of 8 nM of peptidoleukotriene (LTE4) induced contraction of guinea pig tracheal spirals at 0.1 X E-7M concentration; format: functional, Trachea; summary of the method: as §1
Cavia porcellus [9] = organism: Cavia porcellus; assay: In vitro antagonism of 8 nM of peptidoleukotriene (LTE4) induced contraction of guinea pig tracheal spirals at 1 X E-7M concentration; format: functional, Trachea; summary of the method: as §1
Cavia porcellus [10] = organism: Cavia porcellus; assay: In vitro antagonism of 8 nM of peptidoleukotriene (LTE4) induced contraction of guinea pig tracheal spirals at 100 X E-7M concentration; Not active; format: functional; details: Trachea; summary of the method: as §1
Cavia porcellus [11] = organism: Cavia porcellus; assay: In vitro antagonism of 8 nM of peptidoleukotriene (LTE4) induced contraction of guinea pig tracheal spirals at 3 X E-7M concentration; format: functional, Trachea; summary of the method: as §1
Cavia porcellus [12] = organism: Cavia porcellus; assay: In vitro antagonism of 8 nM of peptidoleukotriene (LTE4) induced contraction of guinea pig tracheal spirals at 10 X E-7M concentration; format: functional, Trachea; summary of the method: as §1
Cavia porcellus [13] = assay: In vivo percent protection against aerosolized LTD4 induced dyspnea in guinea pig at 30 umol/kg po (180 minutes post oral dosing); 43/7; format: functional
Cavia porcellus [14] = assay: In vivo percent protection against aerosolized LTD4 induced dyspnea in guinea pig at 113 umol/kg po (60 minutes post oral dosing); 14/4; format: functional
Cavia porcellus [15] = organism: Cavia porcellus; assay: In vitro antagonism of 8 nM of peptidoleukotriene (LTE4) induced contraction of guinea pig tracheal spirals at 33 X E-7M concentration; format: functional, Trachea; summary of the method: as §1
Cavia porcellus [16] = assay: In vivo percent protection against aerosolized LTD4 induced dyspnea in guinea pig at 10 umol/kg po (180 minutes post oral dosing); 37/8; format: functional
Cavia porcellus [17] = assay: In vivo percent protection against aerosolized LTD4 induced dyspnea in guinea pig at 30 umol/kg po (180 minutes post oral dosing); 89/8; format: functional
Cavia porcellus [18] = assay: In vivo percent protection against aerosolized LTD4 induced dyspnea in guinea pig at 30 umol/kg po (180 minutes post oral dosing); 67/11; format: functional
Cavia porcellus [19] = assay: In vivo percent protection against aerosolized LTD4 induced dyspnea in guinea pig at 30 umol/kg po (60 minutes post oral dosing); 48/12; format: functional
Cavia porcellus [20] = organism: Cavia porcellus; assay: In vitro antagonism of 8 nM of peptidoleukotriene (LTE4) induced contraction of guinea pig tracheal spirals at 0.33 X E-7M concentration; format: functional, Trachea; summary of the method: as §1
Cavia porcellus [21] = assay: In vivo percent protection against aerosolized LTD4 induced dyspnea in guinea pig at 1 umol/kg po (180 minutes post oral dosing); 40/6; format: functional
Cavia porcellus [22] = organism: Cavia porcellus; assay: In vitro antagonism of 8 nM of peptidoleukotriene (LTE4) induced contraction of guinea pig tracheal spirals at 0.001 X E-7M concentration; format: functional, Trachea; summary of the method: as §1
Cavia porcellus [23] = assay: In vivo percent protection against aerosolized LTD4 induced dyspnea in guinea pig at 100 umol/kg po (60 minutes post oral dosing); 23/6; format: functional

SMILES: COC(=O)C(C(=O)c1ccc(Cn2ncc3ccc(NC(=O)OC4CCCC4)cc32)c(OC)c1)S(=O)(=O)c1ccccc1 (stereo unspecified)
Antagonism (Cavia porcellus [1]): 53%
Antagonism (Cavia porcellus [2]): 78%
pKB (Cavia porcellus [3]): 9.9

SMILES: CCCCC(CC)C(=O)Nc1ccc2ccn(Cc3ccc(C(=O)O)cc3OCCCc3ccccc3)c2c1 (stereo unspecified)
Antagonism (Cavia porcellus [4]): 18%

pKB [7]: 6.7
SMILES: CCCCOC(=O)Nc1ccc2cnn(Cc3ccc(C(=O)O)cc3OC)c2c1
Antagonism (Cavia porcellus [5]): 56%
Protection (Cavia porcellus [6]): 33%

SMILES: CCCCOC(=O)Nc1ccc2cnn(Cc3ccc(-c4nn[nH]n4)cc3OC)c2c1
Antagonism (Cavia porcellus [5]): 55%
pKB (Cavia porcellus [3]): 7.1

SMILES: CCCCC(CC)C(=O)Nc1ccc2ccn(Cc3ccc(C(=O)C(C(=O)OC)S(=O)(=O)c4ccccc4)cc3OC)c2c1 (stereo unspecified)
Antagonism (Cavia porcellus [8]): 65%
Antagonism (Cavia porcellus [9]): 100%
pKB (Cavia porcellus [3]): 8.5

SMILES: COc1cc(CNS(=O)(=O)c2ccccc2)ccc1Cn1ccc2ccc(NC(=O)OC3CCCC3)cc21
Antagonism (Cavia porcellus [10]): inactive

SMILES: CCCCC(CC)C(=O)Nc1ccc2ccn(Cc3ccc(C(=O)NS(=O)(=O)CCCC)cc3OC)c2c1 (stereo unspecified)
Antagonism (Cavia porcellus [11]): 63%
Antagonism (Cavia porcellus [12]): 100%

SMILES: CCCCOC(=O)Nc1ccc2cnn(Cc3ccc(C(=O)NS(=O)(=O)c4ccccc4)cc3OC)c2c1
Antagonism (Cavia porcellus [2]): 77%
Antagonism (Cavia porcellus [8]): 100%
pKB (Cavia porcellus [3]): 9.2

SMILES: CCC(C(=O)Nc1ccc2ccn(Cc3ccc(C(=O)NS(=O)(=O)c4ccccc4)cc3OC)c2c1)c1ccccc1 (stereo unspecified)
Antagonism (Cavia porcellus [8]): 33%

pKB [7]: 9.6
SMILES: COc1cc(C(=O)NS(=O)(=O)c2ccccc2)ccc1Cn1ccc2ccc(NC(=O)CC3CCCC3)cc21
Protection (Cavia porcellus [13]): 43%
Antagonism (Cavia porcellus [1]): 50%
Antagonism (Cavia porcellus [2]): 92%

SMILES: CCC(C(=O)Nc1ccc2cnn(Cc3ccc(C(=O)NS(=O)(=O)c4ccccc4)cc3OC)c2c1)c1ccccc1 (stereo unspecified)
Antagonism (Cavia porcellus [2]): 43%

SMILES: COC(=O)C(C(=O)c1ccc(Cn2ccc3ccc(NC(=O)CC4CCCC4)cc32)c(OC)c1)S(=O)(=O)c1ccccc1 (stereo unspecified)
Antagonism (Cavia porcellus [1]): 63%
Antagonism (Cavia porcellus [2]): 94%
pKB (Cavia porcellus [3]): 10.1

pKB [7]: 7.1
SMILES: CCC(C(=O)Nc1ccc2cnn(Cc3ccc(C(=O)O)cc3OC)c2c1)c1ccccc1 (stereo unspecified)
Antagonism (Cavia porcellus [5]): 30%
Protection (Cavia porcellus [14]): 14%

pKB [7]: 6.6
SMILES: CCCCC(CC)C(=O)Nc1ccc2ccn(Cc3ccc(-c4nn[nH]n4)cc3OC)c2c1 (stereo unspecified)
Antagonism (Cavia porcellus [5]): 31%
Antagonism (Cavia porcellus [12]): 50%

pKB [7]: 6.6
SMILES: CCCCC(CC)C(=O)Nc1ccc2ccn(Cc3ccc(C(=O)O)cc3OC)c2c1 (stereo unspecified)
Antagonism (Cavia porcellus [15]): 100%
Antagonism (Cavia porcellus [12]): 59%

SMILES: COc1cc(-c2nn[nH]n2)ccc1Cn1ccc2ccc(NC(=O)CC3CCCC3)cc21
Antagonism (Cavia porcellus [5]): 79%
Antagonism (Cavia porcellus [9]): 42%
Antagonism (Cavia porcellus [12]): 100%

pKB [7]: 10.3
SMILES: COc1cc(C(=O)NS(=O)(=O)c2ccccc2)ccc1Cn1ncc2ccc(NC(=O)OC3CCCC3)cc21 [ICI-198615]
Protection (Cavia porcellus [16]): 37%
Protection (Cavia porcellus [17]): 89%
Antagonism (Cavia porcellus [1]): 69%
Antagonism (Cavia porcellus [2]): 100%

pKB [7]: 9.5
SMILES: COc1cc(C(=O)NS(=O)(=O)c2ccccc2)ccc1Cn1ccc2ccc(NC(=O)OC3CCCC3)cc21
Protection (Cavia porcellus [18]): 67%
Protection (Cavia porcellus [19]): 48%
Antagonism (Cavia porcellus [2]): 61%
Antagonism (Cavia porcellus [20]): 100%

SMILES: CCCCC(CC)C(=O)Nc1ccc2ccn(Cc3ccc(C(=O)NS(=O)(=O)c4ccccc4)cc3OC)c2c1 (stereo unspecified)
Antagonism (Cavia porcellus [8]): 27%
Antagonism (Cavia porcellus [9]): 100%
pKB (Cavia porcellus [3]): 8.6

SMILES: COc1cc(C(=O)NS(=O)(=O)c2ccccc2C)ccc1Cn1ccc2ccc(NC(=O)CC3CCCC3)cc21
Protection (Cavia porcellus [21]): 40%
pKB (Cavia porcellus [3]): 9.9

SMILES: COc1cc(C(=O)NS(=O)(=O)c2ccccc2)ccc1Cn1ncc2ccc(NC(=O)CC3CCCC3)cc21
Antagonism (Cavia porcellus [22]): 23%
Antagonism (Cavia porcellus [1]): 100%
pKB (Cavia porcellus [3]): 10.5

pKB [7]: 7.8
SMILES: COc1cc(C(=O)O)ccc1Cn1ccc2ccc(NC(=O)OC3CCCC3)cc21
Antagonism (Cavia porcellus [15]): 100%
Protection (Cavia porcellus [23]): 23%
Antagonism (Cavia porcellus [9]): 61%
